From ChEMBL document CHEMBL1765011, “Synthesis and c-Met kinase inhibition of 3,5-disubstituted and 3,5,7-trisubstituted quinolines: identification of 3-(4-acetylpiperazin-1-yl)-5-(3-nitrobenzylamino)-7- (trifluoromethyl)quinoline as a novel anticancer agent” (J Med Chem, 2011)
pIC50: −log10 of the molar value. Activity calls are given as the source filed them. The calls are words filed in the database; no cut-off is given here.

Legend:
[1] = target: T1, Hepatocyte growth factor receptor (Homo sapiens, UniProt P08581); test: Inhibition of purified recombinant c-Met after 60 mins by ELISA
[2] = target: Hepatocyte growth factor receptor (Mus musculus) (UniProt P16056); test: Inhibition of TPR-MET autophosphorylation in mouse NIH3T3 cells after 4 hrs by Western blotting; type: cell-based
Procedure, shortened: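 Exponentially growing cells were treated with compound for 4 h at 37 °C and lysed in SDS sample buffer. Lysates were run on 10% SDS-PAGE and blotted to nitrocellulose. Blots were probed for phospho-c-Met and total c-Met, with GAPDH as loading control, and detected by ECL.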

[3] = tested on: BaF3; test: Antiproliferative activity against mouse BAF3 cells expressing TPR-Met after 72 hrs in absence of IL-3; type: functional, cell-based; settings: BaF3, 72 h
Procedure, shortened: (§1)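 Cells were seeded and exposed next day to a range of compound concentrations for 72 h. Proliferation was read by sulforhodamine B or MTT assay, and IC50 derived.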

[4] = tested on: NIH3T3; test: Antiproliferative activity against mouse NIH/3T3 cells expressing TPR-Met after 72 hrs; type: functional, cell-based; settings: NIH3T3, 72 h; procedure, shortened: as §1
[5] = Volume of distribution at steady state in mouse at 10 mg/kg, iv; type: ADME, organism-based; parameters: dose 10 mg/kg, route intravenous; settings: in vivo, read-out: Vdss
[6] = Half life in mouse at 10 mg/kg, iv; type: ADME, organism-based; parameters: dose 10 mg/kg, route intravenous; settings: in vivo
Procedure, shortened: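 Single iv dose of 10 mg/kg to mice, vehicle DMSO/Tween 80/normal saline. Clearance and half-life were derived from plasma concentration-time data. Average of three runs.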

[7] = Cmax in mouse at 20 mg/kg, po; type: ADME, organism-based; parameters: dose 20 mg/kg, route oral; settings: in vivo
Procedure, shortened: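 Oral 20 mg/kg single dose to mice, vehicle DMSO/Tween 80/normal saline. Cmax was read from the plasma concentration-time profile. Average of three runs.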

[8] = AUC (0 to infinity) in mouse at 20 mg/kg, po; type: ADME, organism-based; parameters: dose 20 mg/kg, route oral, time infinity; settings: plasma
Procedure, shortened: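 Mice dosed orally at 20 mg/kg in DMSO/Tween 80/normal saline vehicle; plasma concentration-time profile used to derive AUC0-∞. Values are the average of three runs.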

[9] = target: Vascular endothelial growth factor receptor 1 (Homo sapiens, UniProt P17948); test: Inhibition of Flt-1
Procedure, shortened: (§2)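 ELISA on plates precoated with 20 μg/mL poly(Glu,Tyr) 4:1. Buffer: 10 μM ATP, 50 mM HEPES pH 7.4, 50 mM MgCl2, 0.5 mM MnCl2, 0.2 mM Na3VO4, 1 mM DTT, compound in 1% DMSO. Purified kinase was added and incubated 60 min at 37 °C. Phosphotyrosine was detected with PY99 then HRP anti-mouse IgG, o-phenylenediamine, A490. IC50 was taken from inhibition curves.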

[10] = target: Mast/stem cell growth factor receptor Kit (Homo sapiens, UniProt P10721); test: Inhibition of c-Kit; procedure, shortened: as §2
[11] = target: Proto-oncogene tyrosine-protein kinase receptor Ret (Homo sapiens, UniProt P07949); test: Inhibition of RET
[12] = target: T1, Hepatocyte growth factor receptor; test: Inhibition of c-Met in human H1993 cells assessed as ERK1/2 phosphorylation at 0.1 to 3 uM after 4 hrs by Western blotting; type: cell-based
Procedure, shortened: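 Exponentially growing cells were exposed to compound for 4 h at 37 °C and lysed in SDS sample buffer. Lysates were resolved on 10% SDS-PAGE and blotted. Blots were probed for phospho- and total ERK1/2 and AKT, with GAPDH loading control, and detected by ECL.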

[13] = tested on: SNU-5; test: Antiproliferative activity against human SNU5 cells after 72 hrs; settings: SNU-5, 72 h
[14] = tested on: MDA-MB-231; test: Antiproliferative activity against human MDA-MB-231 cells after 72 hrs; settings: MDA-MB-231, 72 h
[15] = tested on: NIH3T3; test: Antitumor activity against mouse NIH/3T3 cells expressing TPR-Met xenografted in nude mouse assessed as tumor growth inhibition at 100 mg/kg, ip qd for 14 days relative to control; type: functional; settings: 336 h, route intraperitoneal
Procedure, shortened: (§3)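 Tumor cells, (5-10)×10^6, were implanted sc in nude mice and grown to 700-800 mm3. Tumors were cut into 1 mm3 fragments and trocar-transplanted sc. At 100-150 mm3, mice were randomized (n = 6) to vehicle or ip dosing daily. Volumes were measured twice weekly by caliper, TV = length×width²/2. % inhibition used final-day versus day-1 change against vehicle, with Student's t test.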

[16] = Antitumor activity against human U87MG cells xenografted in nude mouse assessed as tumor growth inhibition at 100 mg/kg, ip qd for 14 days relative to control; type: functional, U-87MG ATCC; settings: U-87 MG, 336 h, route intraperitoneal; procedure, shortened: as §3
[17] = tested on: U-87MG ATCC; test: Antitumor activity against human U87MG cells xenografted in nude mouse assessed as tumor growth inhibition at 50 mg/kg, ip qd for 14 days relative to control; type: functional, organism-based; parameters: dose 50 mg/kg; procedure, shortened: as §3
[18] = target: Insulin-like growth factor 1 receptor (Homo sapiens, UniProt P08069); test: Inhibition of IGF1R

T1 sequence (P08581 whole entry): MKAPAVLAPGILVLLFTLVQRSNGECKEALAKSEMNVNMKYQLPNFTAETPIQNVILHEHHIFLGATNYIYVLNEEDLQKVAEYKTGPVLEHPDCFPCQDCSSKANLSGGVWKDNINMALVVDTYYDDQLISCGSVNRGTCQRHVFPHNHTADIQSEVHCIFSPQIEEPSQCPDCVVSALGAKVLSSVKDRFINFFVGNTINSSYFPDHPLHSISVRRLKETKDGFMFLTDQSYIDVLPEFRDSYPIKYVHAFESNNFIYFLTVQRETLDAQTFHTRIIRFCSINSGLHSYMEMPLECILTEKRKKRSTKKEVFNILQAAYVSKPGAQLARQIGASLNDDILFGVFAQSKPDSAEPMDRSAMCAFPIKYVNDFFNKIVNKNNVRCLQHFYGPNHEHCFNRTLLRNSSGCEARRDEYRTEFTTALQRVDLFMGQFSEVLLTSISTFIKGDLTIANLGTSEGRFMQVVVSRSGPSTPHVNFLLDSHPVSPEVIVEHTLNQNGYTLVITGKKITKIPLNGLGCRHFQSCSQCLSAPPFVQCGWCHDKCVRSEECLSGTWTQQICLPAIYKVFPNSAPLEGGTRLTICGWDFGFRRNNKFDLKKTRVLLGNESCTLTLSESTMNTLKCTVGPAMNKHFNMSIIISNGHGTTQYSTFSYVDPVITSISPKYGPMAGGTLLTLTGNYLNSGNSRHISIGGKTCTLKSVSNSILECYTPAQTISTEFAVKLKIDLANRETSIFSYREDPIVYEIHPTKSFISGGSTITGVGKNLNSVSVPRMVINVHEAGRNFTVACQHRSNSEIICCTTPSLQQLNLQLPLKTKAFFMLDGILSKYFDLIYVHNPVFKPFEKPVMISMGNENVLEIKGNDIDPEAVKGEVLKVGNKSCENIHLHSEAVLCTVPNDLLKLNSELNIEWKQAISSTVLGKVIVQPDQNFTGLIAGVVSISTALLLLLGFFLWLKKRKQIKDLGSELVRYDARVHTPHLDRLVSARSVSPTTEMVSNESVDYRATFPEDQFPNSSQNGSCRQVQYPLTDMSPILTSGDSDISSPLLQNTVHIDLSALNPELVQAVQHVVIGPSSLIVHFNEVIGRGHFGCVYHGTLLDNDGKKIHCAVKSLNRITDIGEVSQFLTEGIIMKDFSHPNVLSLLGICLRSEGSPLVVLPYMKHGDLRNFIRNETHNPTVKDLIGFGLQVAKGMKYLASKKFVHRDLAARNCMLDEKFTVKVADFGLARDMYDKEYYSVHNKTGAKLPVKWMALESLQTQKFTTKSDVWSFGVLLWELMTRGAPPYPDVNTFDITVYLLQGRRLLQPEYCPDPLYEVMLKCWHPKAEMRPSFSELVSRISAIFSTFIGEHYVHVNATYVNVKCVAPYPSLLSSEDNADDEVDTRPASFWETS
Sequence of Proto-oncogene tyrosine-protein kinase receptor Ret (P07949 whole entry): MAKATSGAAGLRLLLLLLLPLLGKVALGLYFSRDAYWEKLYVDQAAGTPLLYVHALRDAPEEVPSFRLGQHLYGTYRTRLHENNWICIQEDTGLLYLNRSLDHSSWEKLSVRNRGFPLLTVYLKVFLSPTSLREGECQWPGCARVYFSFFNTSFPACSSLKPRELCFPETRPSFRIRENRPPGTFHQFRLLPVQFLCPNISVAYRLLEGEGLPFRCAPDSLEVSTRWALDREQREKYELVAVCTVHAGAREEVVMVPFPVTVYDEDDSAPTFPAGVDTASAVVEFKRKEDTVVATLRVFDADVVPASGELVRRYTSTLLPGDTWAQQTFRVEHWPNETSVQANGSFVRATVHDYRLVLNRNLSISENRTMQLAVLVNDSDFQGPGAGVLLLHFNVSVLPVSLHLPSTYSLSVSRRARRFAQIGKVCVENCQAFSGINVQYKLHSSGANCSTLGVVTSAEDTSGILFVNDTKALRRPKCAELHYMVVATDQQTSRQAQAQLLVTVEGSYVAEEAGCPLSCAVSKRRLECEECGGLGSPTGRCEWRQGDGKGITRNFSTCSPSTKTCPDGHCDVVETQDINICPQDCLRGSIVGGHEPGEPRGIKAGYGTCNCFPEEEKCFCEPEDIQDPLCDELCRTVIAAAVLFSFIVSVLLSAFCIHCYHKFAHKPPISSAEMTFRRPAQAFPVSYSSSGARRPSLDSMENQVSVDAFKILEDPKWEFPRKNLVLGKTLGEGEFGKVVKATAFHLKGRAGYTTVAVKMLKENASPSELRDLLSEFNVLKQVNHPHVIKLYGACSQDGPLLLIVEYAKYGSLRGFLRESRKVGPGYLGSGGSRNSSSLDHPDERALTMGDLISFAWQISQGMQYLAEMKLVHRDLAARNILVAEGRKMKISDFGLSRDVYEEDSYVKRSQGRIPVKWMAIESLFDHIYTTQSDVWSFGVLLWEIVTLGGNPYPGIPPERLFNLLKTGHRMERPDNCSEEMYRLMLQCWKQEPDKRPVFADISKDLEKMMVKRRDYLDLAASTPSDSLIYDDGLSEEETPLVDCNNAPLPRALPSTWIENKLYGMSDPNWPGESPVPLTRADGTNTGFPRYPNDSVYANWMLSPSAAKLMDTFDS
Sequence of Mast/stem cell growth factor receptor Kit (P10721 whole entry): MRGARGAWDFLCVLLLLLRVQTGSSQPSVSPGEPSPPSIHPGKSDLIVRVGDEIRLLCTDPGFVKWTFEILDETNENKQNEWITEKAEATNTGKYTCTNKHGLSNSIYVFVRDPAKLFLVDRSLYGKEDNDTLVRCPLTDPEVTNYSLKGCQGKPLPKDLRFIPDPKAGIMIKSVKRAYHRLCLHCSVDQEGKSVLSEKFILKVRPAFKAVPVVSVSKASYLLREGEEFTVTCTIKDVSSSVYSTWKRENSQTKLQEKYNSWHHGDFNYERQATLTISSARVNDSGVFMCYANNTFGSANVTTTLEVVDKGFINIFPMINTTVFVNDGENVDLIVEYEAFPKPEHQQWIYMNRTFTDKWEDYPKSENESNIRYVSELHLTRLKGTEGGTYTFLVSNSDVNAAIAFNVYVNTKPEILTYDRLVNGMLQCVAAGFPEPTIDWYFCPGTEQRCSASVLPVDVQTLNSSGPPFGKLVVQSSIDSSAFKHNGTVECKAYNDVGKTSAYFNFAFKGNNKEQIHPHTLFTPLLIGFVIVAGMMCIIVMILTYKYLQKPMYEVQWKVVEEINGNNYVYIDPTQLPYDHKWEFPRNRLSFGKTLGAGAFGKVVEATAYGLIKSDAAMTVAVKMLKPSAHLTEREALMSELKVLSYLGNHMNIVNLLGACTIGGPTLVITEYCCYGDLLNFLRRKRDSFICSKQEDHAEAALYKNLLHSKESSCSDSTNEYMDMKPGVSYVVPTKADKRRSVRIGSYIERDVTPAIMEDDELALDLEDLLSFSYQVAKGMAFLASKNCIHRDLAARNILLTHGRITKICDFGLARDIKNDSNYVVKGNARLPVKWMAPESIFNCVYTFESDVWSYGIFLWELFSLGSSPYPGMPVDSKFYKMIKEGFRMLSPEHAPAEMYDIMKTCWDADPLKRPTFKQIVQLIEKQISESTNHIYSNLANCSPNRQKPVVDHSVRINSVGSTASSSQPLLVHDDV
Sequence of Hepatocyte growth factor receptor (Mus musculus) (P16056 whole entry): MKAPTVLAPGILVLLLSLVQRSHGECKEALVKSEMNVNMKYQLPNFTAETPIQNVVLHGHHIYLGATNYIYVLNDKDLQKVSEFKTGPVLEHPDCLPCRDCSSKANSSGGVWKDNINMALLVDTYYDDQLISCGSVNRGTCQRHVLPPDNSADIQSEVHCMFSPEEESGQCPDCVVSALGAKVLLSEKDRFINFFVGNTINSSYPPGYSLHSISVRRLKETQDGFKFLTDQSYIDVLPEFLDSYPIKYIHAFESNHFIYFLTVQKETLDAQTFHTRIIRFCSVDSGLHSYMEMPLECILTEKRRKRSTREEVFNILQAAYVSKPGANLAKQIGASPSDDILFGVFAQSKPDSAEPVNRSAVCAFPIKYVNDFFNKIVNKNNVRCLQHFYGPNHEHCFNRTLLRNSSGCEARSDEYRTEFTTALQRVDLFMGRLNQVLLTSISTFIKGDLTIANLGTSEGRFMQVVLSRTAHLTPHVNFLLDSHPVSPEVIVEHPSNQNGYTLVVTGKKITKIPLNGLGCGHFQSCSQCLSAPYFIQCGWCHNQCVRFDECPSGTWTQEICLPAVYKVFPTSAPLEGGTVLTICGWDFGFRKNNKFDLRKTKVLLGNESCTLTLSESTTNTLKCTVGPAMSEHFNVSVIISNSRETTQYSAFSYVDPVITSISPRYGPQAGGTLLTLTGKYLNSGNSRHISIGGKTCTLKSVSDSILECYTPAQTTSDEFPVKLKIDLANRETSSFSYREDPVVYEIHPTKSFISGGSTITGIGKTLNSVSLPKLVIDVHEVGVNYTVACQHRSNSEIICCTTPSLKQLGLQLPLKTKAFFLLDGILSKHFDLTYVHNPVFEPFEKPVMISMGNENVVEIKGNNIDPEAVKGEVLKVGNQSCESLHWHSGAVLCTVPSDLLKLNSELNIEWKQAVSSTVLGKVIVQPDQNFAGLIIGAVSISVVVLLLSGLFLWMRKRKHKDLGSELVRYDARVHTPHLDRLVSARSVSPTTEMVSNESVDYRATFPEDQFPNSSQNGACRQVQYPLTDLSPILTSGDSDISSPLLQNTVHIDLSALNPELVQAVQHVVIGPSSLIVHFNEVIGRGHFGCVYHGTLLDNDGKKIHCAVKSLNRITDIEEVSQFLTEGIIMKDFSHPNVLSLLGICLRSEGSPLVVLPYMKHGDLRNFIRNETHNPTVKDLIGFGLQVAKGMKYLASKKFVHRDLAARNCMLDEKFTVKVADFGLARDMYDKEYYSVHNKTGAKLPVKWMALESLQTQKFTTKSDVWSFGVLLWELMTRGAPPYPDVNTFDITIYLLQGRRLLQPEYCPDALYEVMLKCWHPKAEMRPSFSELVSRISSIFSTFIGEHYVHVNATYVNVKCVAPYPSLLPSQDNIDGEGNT

CC(=O)N1CCN(c2cnc3cc(C(F)(F)F)cc(NCc4cccc([N+](=O)[O-])c4)c3c2)CC1
pIC50 [1]: 9.02
inhibition [2]: Dose-dependent effect
pIC50 [3]: 6.41
pIC50 [4]: 5.70
Vd [5]: 16.7 L/kg
half-life [6]: 3.25 h
Cmax [7]: 316 ng/mL
AUC(0-inf) [8]: 2100 ng·h/mL
pIC50 [9]: < 5.00
pIC50 [10]: < 5.00
pIC50 [11]: < 5.00
inhibition [12]: Active
pIC50 [13]: 6.00
pIC50 [14]: ≤ 4.30
inhibition in vivo at 100 mg/kg [15]: 68%
inhibition in vivo at 100 mg/kg [16]: 69%
inhibition [17]: Active
pIC50 [18]: < 5.00
